Test results reported in PMC6267698 (Drug Design, Development and Therapy, 2018).

Tests used:
Nrf2 signal pathway = assay: Western blot of Nrf2 signal pathway proteins in HepG-2 cells; format: cell-based
[1] = tested on: CYP450 (CYP1A2/2C9/2D6/2E1/3A4); assay: Microsomal CYP450 activity detection; format: in vivo, mice; conditions: Sch B 25.0, 50.0 and 100.0 mg/kg oral, 21 days, dose-dependent
Outline: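 Livers came from mice dosed orally for 21 days (25.0–100 mg/kg). Livers (~2 g) were homogenised at 4°C in phosphate buffer pH 7.4 with 1.0 mM EDTA and 250 mM sucrose, spun at 9,000× g then 100,000× g, and the pellet resuspended with 250 mM glycerol. Microsomes (0.5 mg/mL) were incubated with a probe cocktail: phenacetin 10 μM, tolbutamide 100 μM, dextromethorphan 2.5 μM, chlorzoxazone 20 μM, midazolam 5 μM. Reactions ran 30 min with 1 mM NADPH and were stopped with methanol. Metabolites were measured by LC–MS/MS.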

Nrf2 pathway = assay: Western blot of Nrf2 pathway proteins in mice liver tissue; format: in vivo; conditions: Sch B 25.0–100.0 mg/kg oral, 21 days, Western blotting
Outline: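 Mice were dosed orally once daily for 21 days (25.0, 50.0, 100 mg/kg, in 0.5% sodium carboxymethylcellulose). Frozen liver extracts were assayed for protein by Bradford, and equal protein was run on SDS-PAGE and blotted to PVDF. Membranes were blocked in 5% nonfat milk/TBS, probed with anti-Nrf2, HO-1, NQO1, GST or GR at 4°C overnight, then HRP secondary for 1 h at room temperature. Detection was by ECL on X-ray film.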

mice liver [2] = assay: Histopathological analysis of H&E-stained mice liver sections; format: in vivo
Outline: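 Mice were given test compound (25.0, 50.0, 100 mg/kg) by mouth daily for 21 days in 0.5% sodium carboxymethylcellulose and killed 24 h after the last dose. Liver was fixed in neutral buffered formalin, embedded in paraffin, cut at 5 μm and stained with H&E.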

mice liver [3] = assay: TUNEL immunofluorescence staining of mice liver; format: in vivo; conditions: 100 mg/kg Sch B oral, 21 days
Outline: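 After 21 days of daily oral test compound (25.0–100 mg/kg, 0.5% sodium carboxymethylcellulose), paraffin liver sections (10 μm) were treated with 3% H2O2 in methanol for 10 min and blocked with 1% BSA/PBS for 30 min. They were incubated with […] at 4°C overnight, then Alexa Fluor donkey anti-rabbit (1:500) for 1 h at 37°C. Nuclei were stained with DAPI and sections imaged by fluorescence microscopy. n=6.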

CYP3A = conditions: read-out: IC50 value, inhibition of CYP3A activity; rat liver microsomes; cited from earlier work
CYP3A1 mRNA = conditions: rat primary hepatocytes, Sch B 0.1 µM; cited from earlier work
[4] = tested on: P-gp–mediated efflux and CYP3A-mediated metabolism; conditions: rat, one single dose of Sch B 0.024 mM/kg; cited from earlier work
[5] = Sch B 5 µM, 48-hour incubation, Western blot

SMILES | effect on Sch B-induced activation of Nrf2 and GST expression (Nrf2 signal pathway; ABT 0.5 mM combined with Sch B 5 µM, 48 hours) | HO-1 and GR protein expression (Nrf2 signal pathway; [5]) | expression of GST (Nrf2 signal pathway; [5]) | expression of Nrf2 (Nrf2 signal pathway; [5]) | CYP450 (CYP1A2/2C9/2D6/2E1/3A4) activities in livers of mice [1] | protein expression of NQO-1 and GST in mice liver (Nrf2 pathway) | Nrf2 expression in mice liver (Nrf2 pathway; dose-dependent) | centrilobular hepatocellular infiltration of lymphocytes (mice liver [2]; 100 mg/kg Sch B oral, 21 days, H&E-stained liver sections) | hepatotoxicity in mice (mice liver [2]; highest dose (100 mg/kg) only, oral, 3 weeks) | positive TUNEL cell in liver (mice liver [3]) | IC50 (CYP3A) [µM] | expression of CYP3A1 mRNA (CYP3A1 mRNA) | tacrolimus bioavailability [4]
Nn1nnc2ccccc21 [ABT, 1-aminobenzotriazolea, reference compound] | suppressed | – | – | – | – | – | – | – | – | – | – | – | –
COc1cc2c(c(OC)c1OC)-c1c(cc3c(c1OC)OCO3)CC(C)C(C)C2 (stereo not shown) [Sch B, Schisandrin B] | – | no changes | upregulated | upregulated | considerably increased | dose-dependent increase | upregulated | clearly evident | mild hepatotoxicity | very limited | 5.51 | significantly increase | increase
